Molecules are shown by their SMILES. The source made the active and inactive calls. No cut-off for these calls is given here.

Data set [1] has as its target T1, Platelet-derived growth factor receptor beta (Homo sapiens, UniProt P09619). Briefly: Inhibition of PDGFRbeta in human MDA-MB-231 cells assessed as Akt Thr305 phosphorylation level at 2.5 uM incubated for 24 hrs in presence of PDGFRbeta siRNA by Western blot relative to untreated control. The data set is classed as cell-based. The method in brief:
(§1)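 Cells were transfected with control or PDGFR-β siRNA, then treated with 2.5 μM compound for 24 h. PDGFR-β-AKT-ULK1 pathway phospho-proteins were assessed by western blot: lysis in Hepes pH 7.4 / Triton buffer, 10-15% SDS-PAGE, PVDF, ECL detection, β-actin as loading control.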
In general terms: A western blot detects proteins with antibodies after separation by electrophoresis.

Data set [2] addresses T1, Platelet-derived growth factor receptor beta. Briefly: Inhibition of PDGFRbeta in human MDA-MB-231 cells assessed as ULK Ser555 phosphorylation level at 2.5 uM incubated for 24 hrs in presence of PDGFRbeta siRNA by Western blot relative to untreated control. The data set is classed as cell-based. The method in brief:
as §1

Data set [3] shares this target. The experiment in a line: Inhibition of PDGFRbeta in human MDA-MB-231 cells assessed as ULK Ser317 phosphorylation level at 10 uM incubated for 24 hrs by Western blot relative to untreated control. Type of data set: cell-based. The procedure, abridged:
(§2)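 Cells were treated 24 h at several concentrations. Pooled adherent and floating cells were lysed in Hepes 50 mM pH 7.4 / 1% Triton X-100 buffer with vanadate, NaF, EDTA, PMSF, aprotinin and leupeptin. Equal protein was run on 10-15% SDS-PAGE and blotted to PVDF. PDGFR-β-AKT-ULK1 pathway phospho-proteins were probed and detected by ECL, with β-actin as loading control.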

In data set [4] the test system is MDA-MB-231. The experiment in a line: Antiproliferative activity against human MDA-MB-231 cells incubated for 24 hrs by MTT assay. Type of data set: functional, cell-based. The following applies: MDA-MB-231, 24 h. The method in brief:
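MDA-MB-231 cells grown in DMEM with 10% FBS under 5% CO2 were seeded at 5×10^4 cells/ml. After 24 h, a concentration series was added for 24, 48 or 72 h and viability was read by MTT. IC50 is mean ± SD of triplicates.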
In general terms: Tetrazolium dyes change colour on reduction, which living cells bring about.

Data set [5] relates to MDA-MB-231. The experiment in a line: Induction of apoptosis in human MDA-MB-231 cells assessed as change in cleaved PARP protein level at 5 uM incubated for 24 hrs by Western blot method relative to untreated control. Type of data set: functional. The method in brief:
(§3)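 MDA-MB-231 cells were exposed for 24 h. Adherent and floating cells were pooled and lysed for 1 h at 4 °C in 50 mM Hepes pH 7.4 with 1% Triton X-100, orthovanadate, NaF, EDTA, PMSF, aprotinin and leupeptin. After 12,000 rpm clearing, equal protein was run on 10-15% SDS-PAGE and blotted to PVDF. Detection used HRP-ECL, with β-actin as loading control and densitometric quantification.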

In data set [6] the target is T1, Platelet-derived growth factor receptor beta. Briefly: Inhibition of PDGFRbeta in human MDA-MB-231 cells assessed as ULK Ser555 phosphorylation level at 2.5 uM incubated for 24 hrs by Western blot relative to untreated control. The data set is classed as cell-based. The method in brief: as §2
Data set [7] shares this target. Briefly: Inhibition of PDGFRbeta in human MDA-MB-231 cells assessed as ULK Ser317 phosphorylation level at 2.5 uM incubated for 24 hrs in absence of PDGFRbeta siRNA by Western blot relative to untreated control. Type of data set: cell-based. The method in brief: as §1
Data set [8] concerns MDA-MB-436. Briefly: Antiproliferative activity against human MDA-MB-436 cells incubated for 24 hrs by MTT assay. Type of data set: functional, cell-based. Particulars: MDA-MB-436, 24 h.
Data set [9] concerns the target T1, Platelet-derived growth factor receptor beta. Briefly: Inhibition of PDGFRbeta in human MDA-MB-231 cells assessed as C-Raf Ser338 phosphorylation level at 2.5 uM incubated for 24 hrs in presence of PDGFRbeta siRNA by Western blot relative to untreated control. Type of data set: cell-based.
For data set [10] the target is unchanged. Briefly: Inhibition of PDGFRbeta in human MDA-MB-231 cells assessed as Akt Ser473 phosphorylation level at 2.5 uM incubated for 24 hrs in presence of PDGFRbeta siRNA by Western blot relative to untreated control. The data set is classed as cell-based. The method in brief:
as §1

Data set [11] has the same target. Briefly: Inhibition of PDGFRbeta in human MDA-MB-231 cells assessed as PDGFRbeta Tyr740 phosphorylation level at 2.5 uM incubated for 24 hrs in presence of control siRNA by Western blot relative to untreated control. The data set is classed as cell-based. The procedure, abridged: as §1
Data set [12] shares this target. Briefly: Inhibition of PDGFRbeta in human MDA-MB-231 cells assessed as ULK Ser317 phosphorylation level at 2.5 uM incubated for 24 hrs in presence of control siRNA by Western blot relative to untreated control. Type of data set: cell-based. The method in brief: as §1
For data set [13], the system named is MDA-MB-231. The experiment in a line: Effect on total Ras protein level in human MDA-MB-231 cells at 10 uM incubated for 24 hrs by Western blot relative to untreated control. The following applies: mda-mb-231, 24 h.
The subject of data set [14] is MDA-MB-231. The experiment in a line: Effect on total c-Raf protein level in human MDA-MB-231 cells at 5 uM incubated for 24 hrs in presence of PDGFRbeta siRNA by Western blot relative to untreated control. Type of data set: cell-based. Particulars: mda-mb-231, 24 h.
Data set [15] concerns MDA-MB-231. The experiment in a line: Effect on total Akt protein level in human MDA-MB-231 cells at 10 uM incubated for 24 hrs by Western blot relative to untreated control. The data set is classed as ADME, cell-based. Particulars: mda-mb-231, 24 h. The procedure, abridged:
as §3

Data set [16] deals with MDA-MB-231. The experiment in a line: Induction of autophagy in human MDA-MB-231 cells assessed as change in Beclin-1 protein level at 10 uM incubated for 24 hrs by Western blot method relative to untreated control. The data set is classed as functional. The method in brief: as §3
The subject of data set [17] is MDA-MB-231. Briefly: Activation of ERK in human MDA-MB-231 cells assessed as ERK Thr202/Tyr204 phosphorylation level at 2.5 to 10 uM incubated for 24 hrs by immunocytochemistry. The data set is classed as cell-based. The method in brief: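 MDA-MB-231 cells (ATCC; DMEM, 10% FBS, 5% CO2) were treated, blocked in PBS with 1.5% goat serum, then given p-ERK antibody (1:200 in PBS with 1% BSA) overnight at 4 °C. TRITC-labelled secondary antibody followed for 1 h at room temperature. Nuclear fluorescence was read by microscopy.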

T1 sequence (P09619 whole entry): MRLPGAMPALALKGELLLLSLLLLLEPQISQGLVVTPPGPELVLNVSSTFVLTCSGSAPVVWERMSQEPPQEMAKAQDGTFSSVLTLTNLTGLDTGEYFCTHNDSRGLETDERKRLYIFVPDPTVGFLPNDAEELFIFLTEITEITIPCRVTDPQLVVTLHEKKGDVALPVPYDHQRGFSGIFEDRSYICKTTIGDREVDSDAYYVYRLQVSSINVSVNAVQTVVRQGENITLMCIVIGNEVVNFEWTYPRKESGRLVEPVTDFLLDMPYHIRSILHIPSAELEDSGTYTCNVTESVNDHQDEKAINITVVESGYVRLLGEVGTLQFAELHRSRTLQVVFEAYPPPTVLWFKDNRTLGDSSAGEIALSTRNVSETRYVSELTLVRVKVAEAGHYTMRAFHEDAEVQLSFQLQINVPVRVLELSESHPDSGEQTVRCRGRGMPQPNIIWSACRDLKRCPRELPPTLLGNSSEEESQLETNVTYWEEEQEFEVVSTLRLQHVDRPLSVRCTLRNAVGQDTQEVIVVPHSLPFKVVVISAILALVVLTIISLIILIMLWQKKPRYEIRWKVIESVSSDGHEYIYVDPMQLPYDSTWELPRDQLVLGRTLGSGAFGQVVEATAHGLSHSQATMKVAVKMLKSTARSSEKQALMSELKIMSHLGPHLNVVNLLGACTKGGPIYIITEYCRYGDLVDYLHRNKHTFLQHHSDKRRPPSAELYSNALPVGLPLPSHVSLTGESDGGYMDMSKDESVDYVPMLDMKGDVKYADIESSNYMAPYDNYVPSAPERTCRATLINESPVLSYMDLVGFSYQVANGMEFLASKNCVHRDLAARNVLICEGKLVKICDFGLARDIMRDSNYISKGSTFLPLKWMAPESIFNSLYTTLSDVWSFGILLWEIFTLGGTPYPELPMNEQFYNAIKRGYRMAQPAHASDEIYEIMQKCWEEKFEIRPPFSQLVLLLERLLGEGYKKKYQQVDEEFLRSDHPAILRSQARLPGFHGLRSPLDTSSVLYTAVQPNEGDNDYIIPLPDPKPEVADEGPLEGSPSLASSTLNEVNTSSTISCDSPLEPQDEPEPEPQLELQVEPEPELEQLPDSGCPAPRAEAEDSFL

As to `COc1cccc(Nc2cc(N3CCN(C(=O)Nc4ccc(C(F)(F)F)cc4)CC3)ncn2)c1`, the fold change (FC) came to 0.04 in [1]; 3.69 in data set [2]; 3.2 in data set [3]; 0.85 in data set [5]; 4.5 in [6]; 3.67 in data set [7]. Also, the fold change (FC) in data set [9] is 0.85; in data set [10], 0.52; in [11] it was 0.08; in data set [12], 3.21; in data set [13] it was 2.32; in data set [14], 0.82. Moreover, the results for the “fold change (FC)” value in [15] and in data set [16] were 0.76 and 3.2, respectively. The figures for the IC50 in data set [4] and in data set [8] were 730 to 750 nM and 2360 nM, respectively. For the same compound, the outcome in data set [17] was Active.

Usually IC50 stands for the concentration at which inhibition is half-maximal.

The record behind these values is ChEMBL document CHEMBL4130442, “Design, synthesis and structure-activity relationship studies of a focused library of pyrimidine moiety with anti-proliferative and anti-metastasis activities in triple negative breast cancer” (Eur J Med Chem, 2017).
